Experiments:
[1] = target: T1, Pituitary adenylate cyclase-activating polypeptide type I receptor (Homo sapiens, UniProt P41586); assay: Displacement of [125I]Ac-PACAP27 from human recombinant PAC1 receptor expressed in CHO cells by gamma- counter; type: cell-based
Target sequence in this assay (P41586 whole entry): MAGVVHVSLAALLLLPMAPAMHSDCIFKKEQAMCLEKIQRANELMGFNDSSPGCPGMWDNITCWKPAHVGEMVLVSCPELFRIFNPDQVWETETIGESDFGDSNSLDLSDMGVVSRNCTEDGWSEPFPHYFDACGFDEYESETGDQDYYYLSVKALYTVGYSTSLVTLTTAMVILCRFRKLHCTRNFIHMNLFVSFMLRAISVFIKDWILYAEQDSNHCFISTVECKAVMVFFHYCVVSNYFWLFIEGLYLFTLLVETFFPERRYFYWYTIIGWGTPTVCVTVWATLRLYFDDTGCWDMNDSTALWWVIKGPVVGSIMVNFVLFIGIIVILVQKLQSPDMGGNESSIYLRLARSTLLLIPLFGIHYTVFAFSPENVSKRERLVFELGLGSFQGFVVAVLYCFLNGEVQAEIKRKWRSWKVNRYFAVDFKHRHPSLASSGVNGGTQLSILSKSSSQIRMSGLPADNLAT

[2] = target: T1, Pituitary adenylate cyclase-activating polypeptide type I receptor; assay: Agonist activity at human recombinant PAC1 receptor expressed in CHO cells assessed as PACAP38-induced calcium mobilization by FLIPR assay; type: functional, cell-based
Procedure, shortened: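 CHO cells stably expressing recombinant human PAC1, plated 24 h before assay, loaded with fluo-4 AM for 60 min at 37 °C in the dark, then rinsed into HBSS for 15 min at 37 °C. EC50 and efficacy came from nonlinear regression; 4-10 independent assays in duplicate.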
Target sequence in this assay (P41586 whole entry): as above

[3] = target: T1, Pituitary adenylate cyclase-activating polypeptide type I receptor; assay: Agonist activity at human recombinant PAC1 receptor expressed in CHO cells assessed as PACAP38-induced calcium mobilization by FLIPR assay relative to PACAP38; type: functional, cell-based
Procedure, shortened: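 CHO cells stably expressing recombinant human PAC1, plated 24 h before assay, loaded with fluo-4 AM for 60 min at 37 °C in the dark, then rinsed into HBSS for 15 min at 37 °C. Peptide was added 18 s into a 150 s read (ex 480/em 525 nm), at final concentrations of 1 × 10-12 to 1 × 10^-5 M. Response was normalised to 1 × 10^-5 M PACAP38 on each plate. EC50 and efficacy came from nonlinear regression; 4-10 independent assays in duplicate.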
Target sequence in this assay (P41586 21-468 limits assumed): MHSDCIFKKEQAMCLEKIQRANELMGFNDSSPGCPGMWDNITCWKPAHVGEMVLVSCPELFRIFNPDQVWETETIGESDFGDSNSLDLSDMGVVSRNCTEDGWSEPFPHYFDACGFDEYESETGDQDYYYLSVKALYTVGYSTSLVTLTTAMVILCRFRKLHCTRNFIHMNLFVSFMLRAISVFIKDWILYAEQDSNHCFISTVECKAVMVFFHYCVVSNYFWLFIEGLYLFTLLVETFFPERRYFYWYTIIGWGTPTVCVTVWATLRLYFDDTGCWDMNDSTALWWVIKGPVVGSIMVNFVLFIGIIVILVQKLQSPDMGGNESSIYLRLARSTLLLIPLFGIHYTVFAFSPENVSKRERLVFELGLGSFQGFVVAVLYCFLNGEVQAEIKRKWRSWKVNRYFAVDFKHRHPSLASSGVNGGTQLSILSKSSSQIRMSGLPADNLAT

Row | Structure (SMILES) | IC50 [1] [nM] | EC50 [2] [nM] | Emax [3] [%]
1 | CC[C@H](C)[C@H](NC(=O)CNC(=O)[C@H](CCCC(=O)O)NC(=O)[C@H](CO)NC(=O)[C@@H](N)Cc1cnc[nH]1)C(=O)N[C@@H](Cc1ccccc1)C(=O)N[C@H](C(=O)N[C@@H](CC(=O)O)C(=O)N[C@@H](CO)C(=O)N[C@@H](Cc1ccc(O)cc1)C(=O)N[C@@H](CO)C(=O)N[C@@H](CCCNC(=N)N)C(=O)N[C@@H](Cc1ccc(O)cc1)C(=O)N[C@@H](CCCNC(=N)N)C(=O)N[C@@H](CCCCN)C(=O)N[C@@H](CCC(N)=O)C(=O)N[C@@H](CCSC)C(=O)N[C@@H](C)C(=O)N[C@H](C(=O)N[C@@H](CCCCN)C(=O)N[C@@H](CCCCN)C(=O)N[C@@H](Cc1ccc(O)cc1)C(=O)N[C@@H](CC(C)C)C(=O)N[C@@H](C)C(=O)N[C@@H](C)C(=O)N[C@H](C(=O)N[C@@H](CC(C)C)C(N)=O)C(C)C)C(C)C)[C@@H](C)O | 818 | 834 | 29.3
2 | CC[C@H](C)[C@H](NC(=O)CNC(=O)[C@H](CC(=O)O)NC(=O)[C@H](CO)NC(=O)[C@@H](N)Cc1cnc[nH]1)C(=O)N1c2ccccc2CC1C(=O)N[C@H](C(=O)N[C@@H](CC(=O)O)C(=O)N[C@@H](CO)C(=O)N[C@@H](Cc1ccc(O)cc1)C(=O)N[C@@H](CO)C(=O)N[C@@H](CCCNC(=N)N)C(=O)N[C@@H](Cc1ccc(O)cc1)C(=O)N[C@@H](CCCNC(=N)N)C(=O)N[C@@H](CCCCN)C(=O)N[C@@H](CCC(N)=O)C(=O)N[C@@H](CCSC)C(=O)N[C@@H](C)C(=O)N[C@H](C(=O)N[C@@H](CCCCN)C(=O)N[C@@H](CCCCN)C(=O)N[C@@H](Cc1ccc(O)cc1)C(=O)N[C@@H](CC(C)C)C(=O)N[C@@H](C)C(=O)N[C@@H](C)C(=O)N[C@H](C(=O)N[C@@H](CC(C)C)C(N)=O)C(C)C)C(C)C)[C@@H](C)O (some centres undefined) | 1940 | 35 | 72
3 | CC[C@H](C)[C@H](NC(=O)CNC(=O)[C@H](CC(=O)O)NC(=O)[C@H](CO)NC(=O)[C@@H](N)Cc1cnc[nH]1)C(=O)N[C@@H](Cc1ccccc1)C(=O)N(C)[C@H](C(=O)N[C@@H](CC(=O)O)C(=O)N[C@@H](CO)C(=O)N[C@@H](Cc1ccc(O)cc1)C(=O)N[C@@H](CO)C(=O)N[C@@H](CCCNC(=N)N)C(=O)N[C@@H](Cc1ccc(O)cc1)C(=O)N[C@@H](CCCNC(=N)N)C(=O)N[C@@H](CCCCN)C(=O)N[C@@H](CCC(N)=O)C(=O)N[C@@H](CCSC)C(=O)N[C@@H](C)C(=O)N[C@H](C(=O)N[C@@H](CCCCN)C(=O)N[C@@H](CCCCN)C(=O)N[C@@H](Cc1ccc(O)cc1)C(=O)N[C@@H](CC(C)C)C(=O)N[C@@H](C)C(=O)N[C@@H](C)C(=O)N[C@H](C(=O)N[C@@H](CC(C)C)C(=O)NCC(=O)N[C@@H](CCCCN)C(=O)N[C@@H](CCCNC(=N)N)C(=O)N[C@@H](Cc1ccc(O)cc1)C(=O)N[C@@H](CCCCN)C(=O)N[C@@H](CCC(N)=O)C(=O)N[C@@H](CCCNC(=N)N)C(=O)N[C@H](C(=O)N[C@@H](CCCCN)C(=O)N[C@@H](CC(N)=O)C(=O)N[C@@H](CCCCN)C(N)=O)C(C)C)C(C)C)C(C)C)[C@@H](C)O | 1010 | 1010 | 40
4 | CC[C@H](C)[C@H](NC(=O)CNC(=O)[C@H](CC(=O)O)NC(=O)[C@H](CO)NC(=O)[C@@H](N)Cc1cnc[nH]1)C(=O)N[C@@H](CC1CCCCC1)C(=O)N[C@H](C(=O)N[C@@H](CC(=O)O)C(=O)N[C@@H](CO)C(=O)N[C@@H](Cc1ccc(O)cc1)C(=O)N[C@@H](CO)C(=O)N[C@@H](CCCNC(=N)N)C(=O)N[C@@H](Cc1ccc(O)cc1)C(=O)N[C@@H](CCCNC(=N)N)C(=O)N[C@@H](CCCCN)C(=O)N[C@@H](CCC(N)=O)C(=O)N[C@@H](CCSC)C(=O)N[C@@H](C)C(=O)N[C@H](C(=O)N[C@@H](CCCCN)C(=O)N[C@@H](CCCCN)C(=O)N[C@@H](Cc1ccc(O)cc1)C(=O)N[C@@H](CC(C)C)C(=O)N[C@@H](C)C(=O)N[C@@H](C)C(=O)N[C@H](C(=O)N[C@@H](CC(C)C)C(N)=O)C(C)C)C(C)C)[C@@H](C)O | 11 | 8.4 | 105

The next compounds have a lower IC50 [1] than those just listed; values first:

Row | IC50 [1] [nM] | EC50 [2] [nM] | Emax [3] [%] | Structure (SMILES)
5 | 8.5 | 2.3 | 89.2 | CC[C@H](C)[C@H](NC(=O)CNC(=O)[C@H](CC(=O)O)NC(=O)[C@@H]1C[C@@H](O)CN1C(=O)[C@@H](N)Cc1cnc[nH]1)C(=O)N[C@@H](Cc1ccccc1)C(=O)N[C@H](C(=O)N[C@@H](CC(=O)O)C(=O)N[C@@H](CO)C(=O)N[C@@H](Cc1ccc(O)cc1)C(=O)N[C@@H](CO)C(=O)N[C@@H](CCCNC(=N)N)C(=O)N[C@@H](Cc1ccc(O)cc1)C(=O)N[C@@H](CCCNC(=N)N)C(=O)N[C@@H](CCCCN)C(=O)N[C@@H](CCC(N)=O)C(=O)N[C@@H](CCSC)C(=O)N[C@@H](C)C(=O)N[C@H](C(=O)N[C@@H](CCCCN)C(=O)N[C@@H](CCCCN)C(=O)N[C@@H](Cc1ccc(O)cc1)C(=O)N[C@@H](CC(C)C)C(=O)N[C@@H](C)C(=O)N[C@@H](C)C(=O)N[C@H](C(=O)N[C@@H](CC(C)C)C(N)=O)C(C)C)C(C)C)[C@@H](C)O
6 | 8.2 | 9.7 | 96.3 | CC[C@H](C)[C@H](NC(=O)CNC(=O)[C@H](CC(=O)O)NC(=O)[C@H](CO)NC(=O)[C@H](Cc1cnc[nH]1)NC(C)=O)C(=O)N[C@@H](Cc1ccccc1)C(=O)N[C@H](C(=O)N[C@@H](CC(=O)O)C(=O)N[C@@H](CO)C(=O)N[C@@H](Cc1ccc(O)cc1)C(=O)N[C@@H](CO)C(=O)N[C@@H](CCCNC(=N)N)C(=O)N[C@@H](Cc1ccc(O)cc1)C(=O)N[C@@H](CCCNC(=N)N)C(=O)N[C@@H](CCCCN)C(=O)N[C@@H](CCC(N)=O)C(=O)N[C@@H](CCSC)C(=O)N[C@@H](C)C(=O)N[C@H](C(=O)N[C@@H](CCCCN)C(=O)N[C@@H](CCCCN)C(=O)N[C@@H](Cc1ccc(O)cc1)C(=O)N[C@@H](CC(C)C)C(=O)N[C@@H](C)C(=O)N[C@@H](C)C(=O)N[C@H](C(=O)N[C@@H](CC(C)C)C(N)=O)C(C)C)C(C)C)[C@@H](C)O
7 | 5.1 | 6.8 | 98.1 | CC[C@H](C)[C@H](NC(=O)CNC(=O)[C@H](CC(=O)O)NC(=O)[C@H](C)NC(=O)[C@@H](N)Cc1cnc[nH]1)C(=O)N[C@@H](Cc1ccccc1)C(=O)N[C@H](C(=O)N[C@@H](CC(=O)O)C(=O)N[C@@H](CO)C(=O)N[C@@H](Cc1ccc(O)cc1)C(=O)N[C@@H](CO)C(=O)N[C@@H](CCCNC(=N)N)C(=O)N[C@@H](Cc1ccc(O)cc1)C(=O)N[C@@H](CCCNC(=N)N)C(=O)N[C@@H](CCCCN)C(=O)N[C@@H](CCC(N)=O)C(=O)N[C@@H](CCSC)C(=O)N[C@@H](C)C(=O)N[C@H](C(=O)N[C@@H](CCCCN)C(=O)N[C@@H](CCCCN)C(=O)N[C@@H](Cc1ccc(O)cc1)C(=O)N[C@@H](CC(C)C)C(=O)N[C@@H](C)C(=O)N[C@@H](C)C(=O)N[C@H](C(=O)N[C@@H](CC(C)C)C(N)=O)C(C)C)C(C)C)[C@@H](C)O
8 | 9.5 | 10.1 | 104 | CC[C@H](C)[C@H](NC(=O)CNC(=O)[C@H](CC(=O)O)NC(=O)C(C)(C)NC(=O)[C@@H](N)Cc1cnc[nH]1)C(=O)N[C@@H](Cc1ccccc1)C(=O)N[C@H](C(=O)N[C@@H](CC(=O)O)C(=O)N[C@@H](CO)C(=O)N[C@@H](Cc1ccc(O)cc1)C(=O)N[C@@H](CO)C(=O)N[C@@H](CCCNC(=N)N)C(=O)N[C@@H](Cc1ccc(O)cc1)C(=O)N[C@@H](CCCNC(=N)N)C(=O)N[C@@H](CCCCN)C(=O)N[C@@H](CCC(N)=O)C(=O)N[C@@H](CCSC)C(=O)N[C@@H](C)C(=O)N[C@H](C(=O)N[C@@H](CCCCN)C(=O)N[C@@H](CCCCN)C(=O)N[C@@H](Cc1ccc(O)cc1)C(=O)N[C@@H](CC(C)C)C(=O)N[C@@H](C)C(=O)N[C@@H](C)C(=O)N[C@H](C(=O)N[C@@H](CC(C)C)C(N)=O)C(C)C)C(C)C)[C@@H](C)O

— ChEMBL document CHEMBL1138520, “Molecular and conformational determinants of pituitary adenylate cyclase-activating polypeptide (PACAP) for activation of the PAC1 receptor” (J Med Chem, 2009)
